Measured values from different studies.
Compare with care: the assays were run in different laboratories.
Matrix: plasma

N#Cc1ccc(Nc2nc(N)cc(Oc3c(F)cc(-c4ccc(C#N)cc4)cc3F)n2)cc1
Tmax (Sprague-Dawley rat; oral, 5 mg/kg): 4 h

N#Cc1[nH]nnc1-c1cccc(OCc2cc(C(F)(F)F)ccc2C(F)(F)F)c1
Tmax (male Sprague-Dawley rat; oral, 10 mg/kg): 1.3 h

CCc1cc(C(=O)NC)c2nccc(N3CCc4c(cc(Cn5ccnc5)cc4-c4cn(C)nc4C(F)(F)F)C3=O)c2c1
Tmax (male Sprague-Dawley rat; oral, 50 mg/kg): 1.7 h

C=CC(=O)N1CC2CC(n3nc(-c4ccc(C(=O)Nc5ccccn5)cc4)c4c(N)ncnc43)CC2C1 (centres unmarked)
Tmax (male Wistar rat; oral, 300 mg/kg): 4 h

CNCc1cc(-c2ccccc2F)n(S(=O)(=O)c2cccnc2)c1
Tmax (male Sprague-Dawley rat; oral, 10 mg/kg): 1 h

COc1ccc2c(Cc3ccccc3F)c3n(c(=O)c2c1OC)CCc1cc2c(cc1-3)OCO2
Tmax (rat; oral, 5 mg/kg): 2.66 h

Oc1c(Br)cc(Cl)c2cccnc12
Tmax (Sprague-Dawley rat; subcutaneous, 10 mg/kg): 1.2 h

COc1cc(/C=C/C(=O)CC(=O)/C=C/c2ccc(O)c(OC)c2)ccc1O
Tmax (male Sprague-Dawley rat; oral, 100 mg/kg): 0.167 h

COCCOC(=O)C1=C(C)NC(C)=C(C(=O)OC(C)C)C1c1cccc([N+](=O)[O-])c1 (centres unmarked)
Tmax (male Sprague-Dawley rat; oral, 12 mg/kg): 0.33 h

O=C(O)CCS(=O)(=O)O
Tmax (male Sprague-Dawley rat; intravenous, 10 mg/kg): 0.083 h

CC(C)(O)[C@H]1CC[C@H](Nc2ccc3ncc(-c4cccc(C(F)(F)F)c4)n3n2)CC1
Tmax (female Sprague-Dawley rat; oral, 40 mg/kg): 1 h

CNC(=O)c1c(C)oc2cc(Oc3ncnc4cc(OC)c(OC)cc34)ccc12
Tmax (Sprague-Dawley rat; oral, 1 mg/kg, single dose): 4.25 h

CCc1cc(OC)c2nccc(N3CCc4c(cc(Cn5ccnc5)cc4-c4cn(C)nc4C(F)(F)F)C3=O)c2c1
Tmax (male Sprague-Dawley rat; oral, 50 mg/kg): 1.7 h

Cc1c(-c2ccccc2)cccc1N1C(=O)c2cc(CN[C@H](C(=O)O)C(C)O)c(OCc3cccc(C#N)c3)cc2C1=O (some centres unmarked)
Tmax (Sprague-Dawley rat; intravenous, 5 mg/kg): 0.08 h

COc1nc(-c2cc(C)c(N[C@@H](C)c3cc(F)cc(F)c3)nn2)ccc1-n1cnc(C)c1
Tmax (male Sprague-Dawley rat; oral, 5 mg/kg, single dose): 5.3 h

N#Cc1[nH]nnc1-c1csc(-c2ccc(Cl)cc2)n1
Tmax (male Sprague-Dawley rat; oral, 10 mg/kg): 1 h

O=C(Nc1cc(F)c(F)c(F)c1)c1ccc(F)c(S(=O)(=O)NCc2cccc(B(O)O)c2)c1
Tmax (male Sprague-Dawley rat; oral, 20 mg/kg): 0.38 h
